# Source: PubChem BioAssay (Broad Institute)
# In the library only some 2.7% were active in any assay of this set; here they are far more common.
# F508del corr: F508del CFTR correction, initial screen, CFBE line, single point | CFBE cells, YFP halide quenching; stimulated with forskolin plus potentiator P3; % fluorescence drop versus neutral controls | activity (quench increase), % at 7.58 µM | hit rate 0.36% among 350,000;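 active = mean added fluorescence quench of at least 8% versus neutral control, with both replicates also reaching 8%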;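 note: cells transiently co-express mutant CFTR-F508del with the halide-sensitive YFP; corrector assay measuring rescue of mutant channel to the surface after 24 h compound exposure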
# E-sel inducer: E-selectin induction in HUVECs, primary screen, imaging, HUVEC, immunofluorescence imaging, single point. P16581. normalized: neutral wells 0, TNF-alpha wells 100. activation, % at 7.58 µM. hit rate 0.37% among 260,000;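 active = mean E-selectin-positive cell signal at least 10% of the positive control, reached in at least 60% of replicates, without over 20% cell loss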
#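 Assay system: HUVEC, human umbilical vein endothelial cells / Amount: 3,000 HUVEC/well / Controls: TNF-alpha positive control, DMSO neutral control / Compound dosing: single concentration / Medium: EGM-2 over gelatin coat / Evaluation: percent E-selectin-positive cells / Signal: immunofluorescence imaging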
# S100A4 MyoIIA: inhibitors of S100A4-myosin IIA peptide binding, primary screen, biochemical, fluorescence polarization, TAMRA-MyoIIA peptide | Protein S100-A4 (Homo sapiens), P26447 | inhibition, % at 10.7 µM | hit rate 0.14% among 360,000 | AID 652163, 2013;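 active = mean inhibition of at least 70% across replicates, with every replicate also reaching that level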
#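 Material: S100A4 monomer protein | Medium: HEPES pH 7.2 with CaCl2, KCl, NaCl, DTT, Triton | Reagent: Labelled myosin peptide probe, 5 nM | Doses: One dose per compound | Times: 5 min incubation before reading | Benchmarks: Neutral control DMSO, positive control TFP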
# FGF22 binding: binders of human FGF22 protein, primary screen, FGF22 synaptogenesis inhibitor project, biophysical, thermal shift, single point. recombinant FGF22 thermal shift, SYPRO orange fluorescence; percent of sucrose octasulfate shift, DMSO zero. activity (Tm shift, normalised), % at 9.99 µM. hit rate 1.5% among 340,000. AID 651658, 2012;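 active = mean Tm shift, scaled 0 neutral to 100 positive control, at about 1.3% or above, every replicate too, limit read from the data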
# Env fusion inh: inhibitors of HIV-1 Env-driven cell-cell fusion, primary screen, HeLa-JRFL effector, CEM21 target cells, luciferase | inhibition, % at 12.3 µM | hit rate 1.1% among 360,000;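 active = mean replicate inhibition score of at least 50 and every replicate individually at or above 50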;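 note: 0% = plate neutral controls and 100% = maraviroc near 300 nM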
# * hit, by the source's call; . = no result shown; ! = a repeat was not active; [ ] = dose if it differs, or a comment.
SMILES,F508del corr,E-sel inducer,S100A4 MyoIIA,FGF22 binding,Env fusion inh
COCc1cc(C)nc(OCC(=O)N/N=C/c2ccc(-c3cccc([N+](=O)[O-])c3)o2)c1C#N,.,.,.,.,7
COc1cc(-c2nc(CN3CCN(CC(C)C)C(=O)[C@@H]3C)c(C)o2)ccc1F,-2,.,0,0,11
CCC(=O)N1[C@@H]2Cn3c(ccc(-c4ccncc4)c3=O)[C@H]1[C@@H](C(=O)N1CCc3ccccc3C1)[C@@H]2CO,-5,0,11,0,.
C/C(=N\NC(=O)c1ccccc1NC(=O)c1ccc(Cl)cc1)c1ccncc1,4,0,-5,43*,-131
O=c1c2ccccc2ncn1Cc1cccc2ccccc12,-2,0,-1,43*,2
O=C(C[C@@H]1C=C[C@@H](NS(=O)(=O)c2ccccc2)[C@H](CO)O1)N1CCC(Cc2ccccc2)CC1,1,-1,2,1,.
CCc1ccc(OCc2n[nH]c(=S)n2C(C)CCCC(C)C)cc1 (stereo not given),17*,.,1,0,10
CC(C)C#Cc1cnc2c(c1)C(=O)N([C@H](C)CO)C[C@H](C)[C@H](CN(C)C(=O)Nc1ccc(F)cc1)O2,-3,1,78*,0,4[16.7 µM]
CCc1nnc(NC(=O)c2oc3ccccc3c2COC(C)C)s1,-2,0,-6,43*,13
COc1ccc(S(=O)(=O)Nc2ccc3c(c2)C(=O)N([C@@H](C)CO)C[C@H](C)[C@H](CN(C)S(=O)(=O)c2ccc(Cl)cc2)O3)cc1,-3,59*,.,-1,39[16.7 µM]
CC(=O)N1[C@H](C(=O)NCC2CC2)[C@@H](CO)[C@@H]2Cn3c(ccc(-c4ccccc4F)c3=O)[C@@H]21,-2,-1,5,0,.
Cc1ccc(N/C=C2\CCCCC2=O)nc1,-2,0,-2,43*,-11
NC(=NCCCCCCN=C(N)/N=C(\N)Nc1ccc(Cl)cc1)/N=C(\N)Nc1ccc(Cl)cc1,12*!,0,-5,0,2
CC(=O)c1ccc(NC(=O)CSc2nc3nc(C)cc(C)n3n2)cc1,-1,1,1,0,-26
CC(=O)Nc1ccc(S(=O)(=O)N2c3ccccc3C(C)=CC2(C)C)cc1,9.5*,1,-3,42,-113
CC(C)Oc1cccc(C(=O)C2CCCN(Cc3ccc(Oc4ncccn4)cc3)C2)c1 (stereo not given),0,.,4,43*,-14
CC(=O)OCC1=C(C(=O)O)N2C(=O)C(NC(=O)Cn3nc(C(F)F)c(Cl)c3C)C2SC1 (stereo not given),2,.,2,43*,-21
CCCNC(=O)N(C)C[C@@H]1Oc2ncc(C3=CCCCC3)cc2C(=O)N([C@H](C)CO)C[C@@H]1C,2,0,-1,0,22[16.7 µM]
CO[C@H]1CN(C)C(=O)c2cc(NC(=O)C3CC3)ccc2OC[C@@H](C)N(C(=O)c2ccccc2)C[C@@H]1C,0,0,5,0,.
CO[C@H]1CN(C)C(=O)c2cc(NC(=O)Nc3ccc(Cl)cc3)ccc2OC[C@H](C)N(C)C[C@H]1C,0,0,0,.,2[16.7 µM]
CCOc1ccccc1CNS(=O)(=O)c1cc(-c2cc(C)no2)ccc1OC,7,.,-5,0,5
C[C@H](CO)N1C[C@H](C)[C@@H](CN(C)Cc2ccc(C(F)(F)F)cc2)Oc2ccc(NC(=O)Cc3cn(C)c4ccccc34)cc2CC1=O,-4,-3,-6,0,-47[16.7 µM]
CCc1ccc(NC(=O)CO/N=C(\C)c2cc3ccccc3o2)cc1,4,.,-2,44*,4
C[C@H](NC(=O)C[C@@H]1C=C[C@H](NC(=O)Cc2ccccn2)[C@H](CO)O1)c1ccccc1,2,0,6,0,.
CN(C)C(=O)C[C@@H]1C=C[C@H](NC(=O)Nc2cccc(F)c2)[C@@H](CO)O1,-2,0,97*,0,3[16.7 µM]
CCCN(C)C[C@H]1Oc2ncc(C#Cc3ccc(OC)cc3)cc2C(=O)N([C@H](C)CO)C[C@H]1C,2,0,42,0,-1[16.7 µM]
Nc1nnc(SC2CC(=O)N(c3ccccc3)C2=O)s1 (stereo not given),.,.,.,.,58*
Cc1cc(C)nc(Nc2nc(C(N)CCc3ccccc3)cs2)n1 (stereo not given),0,0,-4,0,74*
Cc1ccc(C(=O)N(Cc2nnc(-c3ccc(Cl)cc3)o2)C2CC2)o1,1,59*,6,0,.
